High-throughput results: PubChem BioAssay, NMMLSC
RGS8-Gao: regulators of human RGS8-Galphao interaction; multiplexed bead flow cytometry, RGS8-Galphao binding; actives lie on both sides; response (percent of control binding), % at 10 µM; actives 0.34% (n = 220,000); in the data active = response below about 60% or above about 140%; inactive = in between;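 note: Galphao activated as the GDP aluminium fluoride complex binding bead-coupled RGS8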
Target sequence (P09471 whole entry, looked up): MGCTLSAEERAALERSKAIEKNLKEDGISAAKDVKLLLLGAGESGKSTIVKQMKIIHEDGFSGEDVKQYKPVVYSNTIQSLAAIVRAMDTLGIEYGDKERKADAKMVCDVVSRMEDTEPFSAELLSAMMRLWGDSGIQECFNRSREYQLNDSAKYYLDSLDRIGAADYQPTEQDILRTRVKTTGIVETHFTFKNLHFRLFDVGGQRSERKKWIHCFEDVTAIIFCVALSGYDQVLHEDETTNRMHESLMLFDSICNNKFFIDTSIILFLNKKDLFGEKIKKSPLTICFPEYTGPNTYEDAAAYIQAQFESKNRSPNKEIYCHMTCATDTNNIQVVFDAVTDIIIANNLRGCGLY
ABCB1 inh: blocks JC-1 efflux by human ABCB1 transporter | P08183 | CCRF-Adr cells, flow cytometry | inhibition, % at 6.6 µM | actives 0.067% (n = 190,000) | AID 1326; in the data active = inhibition above about 40%;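 note: 0% = vehicle and 100% = reference inhibitor; higher value means more JC-1 retained so stronger ABCB1 efflux block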
ABCG2 block: inhibitors of human ABCG2 transporter, ABCB1 counter-screen; Q9UNQ0; IgMXP3 cells, JC-1 efflux, flow cytometry; inhibition, % at 6.6 µM; actives 0.1% (n = 190,000);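 active = inhibition above 80%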;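 note: 0% = DMSO and 100% = nicardipine control wells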
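Assay system – ABCG2 IgMXP3 and barcoded ABCB1 CCRF-Adr cell mix · Input – 3 million cells/mL in well · Reagent – JC-1 fluorescent substrate · Compound – single test compound dose, 6.6 µM final · Timing – 10 min exposure at 25 °C with rotation, no wash · Detection – flow cytometry of retained JC-1 fluorescence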
RGS4-Gao reg: human RGS4-Galphao interaction regulation. Multiplexed bead flow cytometry, RGS4-Galphao binding; actives lie on both sides. P09471. binding response (% of control), % at 10 µM. actives 0.33% (n = 220,000); in the data active = binding response below about 49% or above about 150%; inactive = in between;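 note: fluorescent Galphao activated with aluminum fluoride binding bead-coupled RGS4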
RGS16-Gao: regulators of human RGS16-Galphao interaction; bead-based flow cytometry RGS16-Galphao binding, fluorescence; actives lie on both sides; binding response (% of control), % at 10 µM; actives 0.38% (n = 220,000); AID 1441;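 note: Galphao activated by GDP with aluminum fluoride before binding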
Target sequence (O15492 whole entry, looked up): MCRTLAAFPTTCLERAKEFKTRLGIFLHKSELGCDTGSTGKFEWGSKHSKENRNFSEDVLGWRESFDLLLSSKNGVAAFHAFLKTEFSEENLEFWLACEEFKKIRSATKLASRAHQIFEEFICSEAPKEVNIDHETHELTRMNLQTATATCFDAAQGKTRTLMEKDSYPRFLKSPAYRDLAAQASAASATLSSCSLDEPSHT
Target sequence (P09471 whole entry, looked up): as the sequence (P09471 whole entry, looked up) above
RGS7-Gao: human RGS7-Galphao interaction regulation; P09471; Multiplexed bead flow cytometry, RGS7-Galphao binding; actives lie on both sides; binding response (% of control), % at 10 µM; actives 0.35% (n = 220,000); in the data active = binding response below about 49% or above about 150%; inconclusive = no clear call, values can overlap the other calls; inactive = in between;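 note: fluorescent Galphao held in activated GDP-AlF4 state binding bead-coupled RGS7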
RGS-Gao: modulates binding between human RGS4 and Galphao; shares compounds with RGS16-Gao; multiplexed bead flow cytometry, RGS–Galpha-o binding; RGS4–Galpha-o binding response, % at 10 µM; actives 99% (n = 1,600);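 note: fluorescently labeled Galpha-o bound to GDP with aluminium fluoride binding biotinylated RGS beads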
Avidin counter: biotin-avidin bead binding disruption counter-screen | 1,700 tested, under 10 active | streptavidin beads, fluorescein-biotin binding, flow cytometry | inhibition, % at 10 µM | shares compounds with RGS16-Gao | AID 1783;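 active = inhibition above 50%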;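 note: median green fluorescence of gated singlet beads compared with DMSO control wells; 0% = DMSO wells and 100% = complete loss of bead fluorescence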
RGS8-Gao single: RGS8-Galphao interaction regulation, single point confirmation | binding response (% of control), % at 10 µM | actives 3% (n = 1,700) | shares compounds with RGS16-Gao | bead-based flow cytometry RGS8-Galphao binding, fluorescence; actives lie on both sides; in the data active = binding response below about 72% or above about 130%; inactive = in between;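 note: Galphao activated as GDP AlF4 complex before binding bead RGS8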
RGS7-Gao confirm: RGS7-Galphao interaction regulation, single point confirmation; shares compounds with RGS16-Gao; bead-based flow cytometry RGS7-Galphao binding; actives lie on both sides; response (percent of control binding), % at 10 µM; actives 7.8% (n = 1,700); in the data active = response below about 75% or above about 130%; inactive = in between;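 note: fluorescent Galphao activated with GDP and aluminum fluoride binding bead-coupled RGS7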
RGS16-Gao single: RGS16-Galphao interaction regulation, single point confirmation; AID 1838; response (% of control binding), % at 10 µM; actives 4% (n = 1,700); bead-based flow cytometry, RGS16-Galphao binding; actives lie on both sides; shares compounds with RGS16-Gao; in the data active = response below about 74% or above about 130%; inactive = in between;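 note: Galphao activated as the GDP aluminium fluoride complex binding bead-coupled RGS16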
RGS4-Gao confirm: RGS4-Galphao interaction regulation, single point confirmation. shares compounds with RGS16-Gao. RGS4-Galphao binding, multiplexed bead flow cytometry; actives lie on both sides. binding response (% of control), % at 10 µM. actives 4% (n = 1,700); in the data active = binding response below about 74% or above about 130%; inactive = in between
RGS19-Gao single: confirmation of regulators of human RGS19-Galphao interaction; response (percent of control binding), % at 10 µM; bead-based flow cytometry RGS19-Galphao binding; actives lie on both sides; shares compounds with RGS16-Gao; actives 5% (n = 1,700); in the data active = response below about 50% or above about 160%; inactive = in between;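 note: 100% = no compound control and 0% = blank background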
Active calls of the source: *; [ ] = another dose, or the depositor's remark. Compounds with a hit are over-represented: about 0.9% of the library has one in this group of screens. Unless noted, the rule behind the calls is not given here.

What do the screens show for `CC(C)c1onc(C(=O)N2C(C)CCCC2C)c1[N+](=O)[O-]` (configuration not stated)?
RGS8-Gao: 101.6; ABCB1 inh: -0.1; ABCG2 block: 0.3; RGS4-Gao reg: 98.8; RGS16-Gao: 107.0; RGS7-Gao: 99.1

How did O=C(Cc1ccc(Cl)cc1)Oc1cccc2cccnc12 do in these assays?
RGS8-Gao: 65.5; ABCB1 inh: 1.3; ABCG2 block: 2.3; RGS4-Gao reg: 78.9; RGS16-Gao: 22.4*; RGS7-Gao: 82.3; RGS-Gao: 78.9*; Avidin counter: 0.5; RGS8-Gao single: 97.9; RGS7-Gao confirm: 96.0; RGS16-Gao single: 96.5; RGS4-Gao confirm: 99.0; RGS19-Gao single: 84.1

How did COc1ccc(S(=O)(=O)Nc2ccc(-n3cccc3)cc2)cc1 do in these assays?
RGS8-Gao: 14.2*; ABCB1 inh: -0.2; ABCG2 block: -1.3; RGS4-Gao reg: 22.1*; RGS16-Gao: 12.7*; RGS7-Gao: inconclusive; Avidin counter: -0.9; RGS8-Gao single: 97.6; RGS7-Gao confirm: 94.2; RGS16-Gao single: 96.4; RGS4-Gao confirm: 98.1; RGS19-Gao single: 76.6

How did O=C(COc1ccccc1)NC1CCS(=O)(=O)C1 (configuration not stated) do in these assays?
RGS8-Gao: 99.2; ABCB1 inh: 0.3; ABCG2 block: 1.3; RGS4-Gao reg: 97.4; RGS16-Gao: 101.5; RGS7-Gao: 91.4

How did CCOC(=O)C(=O)Nc1ccccc1C(N)=O do in these assays?
ABCB1 inh: 0.3; ABCG2 block: 3.4; Avidin counter: -0.4; RGS8-Gao single: 104.6; RGS7-Gao confirm: 107.6; RGS16-Gao single: 103.0; RGS4-Gao confirm: 108.2; RGS19-Gao single: 55.8

What do the screens show for `O=C(CSc1nnc(-c2cnccn2)n1Cc1ccco1)c1ccc2ccccc2c1`?
RGS8-Gao: 21.5*; ABCB1 inh: 0.8; ABCG2 block: 12.3; RGS4-Gao reg: 29.2*; RGS16-Gao: 19.0*; RGS7-Gao: 25.3*; Avidin counter: 1.3; RGS8-Gao single: 102.9; RGS7-Gao confirm: 104.4; RGS16-Gao single: 105.4; RGS4-Gao confirm: 104.9; RGS19-Gao single: 110.8

What do the screens show for `COCCNCC1C(Oc2ccc(Cl)cc2)C(=O)N1c1ccccc1C` (configuration not stated)?
RGS8-Gao: 98.7; ABCB1 inh: 0.9; ABCG2 block: 2.0; RGS4-Gao reg: 103.0; RGS16-Gao: 102.7; RGS7-Gao: 98.4

How did CN(C(=O)COc1ccc([N+](=O)[O-])cc1)C1CCS(=O)(=O)C1 (configuration not stated) do in these assays?
RGS8-Gao: 98.6; ABCB1 inh: 0.1; ABCG2 block: -0.3; RGS4-Gao reg: 99.2; RGS16-Gao: 96.8; RGS7-Gao: 99.8

Results for COc1ccc([C@H]2CC(=O)c3c(O)cc(O)cc3O2)cc1O ?
RGS8-Gao: 96.8; RGS4-Gao reg: 96.4; RGS16-Gao: 101.2; RGS7-Gao: inconclusive

How did CCCN1C(=O)C2(SC(NC(C)=O)=NN2C(C)=O)c2cc(C)cc(C)c21 (configuration not stated) do in these assays?
RGS8-Gao: 79.0; RGS4-Gao reg: 97.7; RGS16-Gao: 96.3; RGS7-Gao: inconclusive; Avidin counter: 4.4; RGS8-Gao single: 110.1; RGS7-Gao confirm: 97.8; RGS16-Gao single: 112.7; RGS4-Gao confirm: 100.1; RGS19-Gao single: 98.5

How did COc1ccc(CNC(=O)CCSCc2cccc(Cl)c2)cc1 do in these assays?
RGS8-Gao: 106.3; ABCB1 inh: 6.4; ABCG2 block: 7.6; RGS4-Gao reg: 156.6*[activator]; RGS16-Gao: 187.5; RGS7-Gao: 177.4*[activator]; Avidin counter: -3.1; RGS8-Gao single: 98.3; RGS7-Gao confirm: 94.2; RGS16-Gao single: 97.7; RGS4-Gao confirm: 96.7; RGS19-Gao single: 97.1

What do the screens show for `CC(C)CC(=O)NC(=S)N(Cc1ccccc1)Cc1ccccc1`?
RGS8-Gao: 96.1; ABCB1 inh: -0.1; ABCG2 block: -0.8; RGS4-Gao reg: 94.9; RGS16-Gao: 94.3; RGS7-Gao: 97.4

What do the screens show for `N=C1c2ccccc2CN1c1ccc(N2CCOCC2)c(S(=O)(=O)Nc2ccc(Cl)cc2)c1`?
RGS8-Gao: 94.0; RGS4-Gao reg: 103.3; RGS16-Gao: 94.1; RGS7-Gao: inconclusive

Results for CCOC(=O)C(=O)Nc1ccccc1C(=O)OC ?
RGS8-Gao: 101.4; ABCB1 inh: 0.3; ABCG2 block: 1.9; RGS4-Gao reg: 98.1; RGS16-Gao: 108.5; RGS7-Gao: 94.0

Results for NS(=O)(=O)c1cccnc1Nc1c(Cl)cccc1Cl ?
RGS8-Gao: 127.9; ABCB1 inh: 0.5; ABCG2 block: 0.8; RGS4-Gao reg: 208.5*[activator]; RGS16-Gao: 213.3*[activator]; RGS7-Gao: 179.1*[activator]; Avidin counter: 0.4; RGS8-Gao single: 104.1; RGS7-Gao confirm: 108.0; RGS16-Gao single: 106.5; RGS4-Gao confirm: 105.7; RGS19-Gao single: 102.8

How did COc1ccc(Cl)cc1NC(=O)CN1C(=O)CC(C)S(=O)(=O)c2ccccc21 (configuration not stated) do in these assays?
RGS8-Gao: 96.1; ABCB1 inh: 0.8; ABCG2 block: 0.1; RGS4-Gao reg: 96.9; RGS16-Gao: 102.3; RGS7-Gao: inconclusive

How did CC(=O)Nc1ccc([C@H]2[C@H](C)CC[C@H]3C(=O)N4[C@@H](CC[C@@H](C)[C@@H]4c4ccc(NC(C)=O)cc4)C(=O)N32)cc1 do in these assays?
RGS8-Gao: 101.3; ABCB1 inh: 0.8; ABCG2 block: -2.0; RGS4-Gao reg: 101.7; RGS16-Gao: 102.2; RGS7-Gao: 102.5
